Values after ≈ are worked out from the molar mass of the structure shown.
Experiments:
[1] = test system: Mycobacterium tuberculosis; test: Antimycobacterial activity against Mycobacterium tuberculosis H37Rv after 16 to 24 hrs by microplate alamar blue assay; assay type: functional
Outline: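 M. tuberculosis H37Rv (ATCC 27294), 1 × 10^5 cfu/mL inoculum, in 7H12 medium with two-fold compound dilutions at 128 to 0.5 μM final (12.8 mM DMSO stocks). Incubated aerobically at 37 °C for 7 days, then Tween 80 plus Alamar blue added for 16-24 h. Fluorescence read at ex 530/em 590 nm. MIC = lowest concentration giving ≥90% reduction versus bacteria-only controls; average of two measurements.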

[2] = Selectivity index, ratio of IC50 for african green monkey Vero cells to MIC for Mycobacterium tuberculosis H37Rv ATCC 27294; assay type: functional
Outline: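 The ratio takes the Vero (CCL-81) IC50 as numerator. Cells were exposed to geometric 3-fold dilutions (12.8 mM DMSO stocks, final DMSO ≤1% v/v) in MEM with 10% FBS, 25 mM HEPES and 2 mM glutamine, in duplicate. Culture was 72 h at 37 °C, 5% CO2. Viability was read by CellTiter 96 aqueous absorbance at 490 nm, and IC50 came from curve fitting. The denominator is the H37Rv MABA MIC.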

Vero = test: Cytotoxicity against african green monkey Vero cells after 72 hrs; assay type: cell-based; details: Chlorocebus sabaeus
Outline: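 Vero cells (CCL-81), 5 × 10^5 log-phase cells per well, exposed to geometric 3-fold dilutions in MEM with 10% FBS, 25 mM HEPES, 0.2% NaHCO3, 2 mM glutamine. DMSO ≤1% v/v final. Tested in duplicate at 37 °C, 5% CO2. Viability read after 72 h by CellTiter 96 aqueous (MTS) absorbance at 490 nm. IC50 from curve fitting.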

[3] = Tmax in BALB/c mouse at 50 mg/kg, po; assay type: ADME, organism-based; parameters: dose 50 mg/kg, route oral; details: in vivo
Outline: (§1)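 Female BALB/c mice (20-22 g), groups of 12, single oral 50 mg/kg dose formulated in 5% NMP/95% PEG400. Retro-orbital blood sampled at 0, 0.5, 1, 2, 4, 8 and 24 h postdose. Plasma obtained by centrifugation, precipitated with three volumes acetonitrile containing internal standard. Parent quantified by LC-MS-MS. AUC over 0–24 h.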

[4] = Metabolic stability in mouse liver microsomes assessed as intrinsic clearance; assay type: ADME, Microsome
Outline: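 Intrinsic clearance scaled up from the in vitro half-life in mouse liver microsomes. Microsomes at 0.5 mg/mL, compound at 1 μM, 1.0 mM NADPH, pH 7.4 phosphate buffer, 37 °C, in triplicate. Parent depletion followed over 30 min by LC-MS-MS.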

[5] = Cmax in BALB/c mouse at 50 mg/kg, po; assay type: ADME, organism-based; parameters: dose 50 mg/kg, route oral; details: in vivo; outline: as §1
[6] = Metabolic stability in mouse liver microsomes assessed as hepatic clearance; assay type: ADME, Microsome
Outline: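 Hepatic plasma clearance predicted from microsomal intrinsic clearance with the nonrestricted well-stirred liver model. Assumes protein binding is similar in blood and microsomes. Microsomal depletion run at 1 μM compound, 0.5 mg/mL mouse microsomes, 1.0 mM NADPH, 37 °C, in triplicate, measured by LC-MS-MS.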

[7] = AUC in BALB/c mouse at 50 mg/kg, po; assay type: ADME, organism-based; parameters: dose 50 mg/kg, route oral; details: plasma; outline: as §1
[8] = Metabolic stability in mouse liver microsomes assessed as half life; assay type: ADME, Microsome
Outline: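 Mixture prewarmed 5 min, then started with 1.0 mM NADPH. Quenched with acetonitrile plus internal standard at 0, 5, 10, 15, 20 and 30 min. Parent measured by LC-MS-MS. No-NADPH controls.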

| Compound | MIC [1] [µM] | other results |
| --- | --- | --- |
| Cc1cc(C)cc(-n2ncc3c2CCCC3NC(=O)c2ccc3c(c2)no[n+]3[O-])c1 (stereo not given) | 1.9 (≈ 0.767 µg/mL) | – |
| Cc1nonc1C(=O)NC1CCCc2c1cnn2-c1ccccc1C(F)(F)F (stereo not given) | > 128 | – |
| Cc1nonc1C(=O)NC1CCCc2c1cnn2-c1cccc(C(F)(F)F)c1 (stereo not given) | 15.4 (≈ 6.03 µg/mL) | – |
| CC(C)(C)c1ccc(-n2ncc3c2CCCC3NC(=O)c2ccc3c(c2)no[n+]3[O-])cc1 (stereo not given) | 1 (≈ 0.431 µg/mL) | Ratio IC50 [2]: 29; IC50 (Vero): 29 µM |
| Cc1nonc1C(=O)NC1CCCc2c1cnn2-c1ccc([N+](=O)[O-])cc1 (stereo not given) | > 128 | – |
| Cc1cc(C)cc(-n2ncc3c(NC(=O)c4nonc4C)cccc32)c1 | 117 (≈ 40.6 µg/mL) | – |
| Cc1nonc1C(=O)NC1CCCc2c1nnn2-c1ccc(C(C)(C)C)cc1 (stereo not given) | 7.7 (≈ 2.93 µg/mL) | – |
| CSCCC(=O)NC1CCCc2c1cnn2-c1ccc(OC(F)(F)F)cc1 (stereo not given) | 88.3 (≈ 35.3 µg/mL) | – |
| Cc1nonc1C(=O)Nc1ccc(-n2ncc3c2CCCC3NC(=O)c2nonc2C)cc1 (stereo not given) | 44.9 (≈ 20.1 µg/mL) | – |
| CC(C)(C)c1ccc(-n2ncc3c2CCCC3NC(=O)c2ccno2)cc1 (stereo not given) | 124 (≈ 45.2 µg/mL) | – |
| Cc1nonc1C(=O)NC1CCCc2c1cnn2-c1ccc(OC(F)(F)F)cc1 (stereo not given) | 1.9 (≈ 0.774 µg/mL) | Ratio IC50 [2]: >67.4; Tmax [3]: 30 min; CLint scaled [4]: 54 mL/min/kg; Cmax [5]: 9.5 µM; IC50 (Vero): > 128 µM; CLhep predicted [6]: 23 mL/min/kg; AUC [7]: 53.5 µM·h; half-life [8]: 102 min |
| Cc1nonc1C(=O)NC1CCCc2c1cnn2-c1ccc(NC(C)C)cc1 (stereo not given) | > 128 | – |
| Cc1nonc1CNC1CCCc2c1cnn2-c1ccc(C(C)(C)C)cc1 (stereo not given) | 38.6 (≈ 14.1 µg/mL) | – |
| COC(=O)c1ccc(C(=O)NC2CCCc3c2cnn3-c2ccc(C(C)(C)C)cc2)nc1 (stereo not given) | 7.3 (≈ 3.16 µg/mL) | – |
| CC(C)(C)c1ccc(-n2ncc3c(NC(=O)c4ccc5c(c4)no[n+]5[O-])cccc32)cc1 | 0.4 (≈ 0.171 µg/mL) | Ratio IC50 [2]: 4.5; IC50 (Vero): 1.8 µM |
| CSCC[C@H](N)C(=O)NC1CCCc2c1cnn2-c1ccc(C(C)(C)C)cc1 (stereo not given in full) | 4.8 (≈ 1.92 µg/mL) | – |
| Cc1nc2cc(C(=O)NC3CCCc4c3cnn4-c3ccc(OC(F)(F)F)cc3)ccc2s1 (stereo not given) | > 128 | – |
| Cc1nonc1C(=O)NC1CCCc2c1cnn2-c1ccc(F)cc1 (stereo not given) | 30.7 (≈ 10.5 µg/mL) | – |

| Compound | MIC [1] [µM] | other results |
| --- | --- | --- |
| Cc1nonc1C(=O)Nc1cccc2c1cnn2-c1ccc(C(C)(C)C)cc1 | > 128 | – |
| Cc1nonc1C(=O)NC1CCCc2c1cnn2-c1ccc(N)cc1 (stereo not given) | > 128 | – |
| CC(C)(C)c1ccc(-n2ncc3c2CCCC3NC(=O)c2ccc3nonc3c2)cc1 (stereo not given) | > 128 | – |
| Cc1nocc1C(=O)NC1CCCc2c1cnn2-c1ccc(OC(F)(F)F)cc1 (stereo not given) | 48.9 (≈ 19.9 µg/mL) | – |
| Cc1nonc1C(=O)NC1CCCc2c1cnn2-c1ccc(NC(=O)C(F)(F)F)cc1 (stereo not given) | 128 (≈ 55.4 µg/mL) | – |
| Cc1nonc1C(=O)NC1CCCc2c1cnn2-c1ccc(Br)cc1 (stereo not given) | 64.6 (≈ 26 µg/mL) | – |
| Cc1nonc1C(=O)NC1CCCc2c1cnn2-c1ccc(NC(=O)C(C)(C)C)cc1 (stereo not given) | 110 (≈ 46.5 µg/mL) | – |
| Cc1nonc1C(=O)NC1CCCc2c1cnn2-c1ccc(C(F)(F)F)cn1 (stereo not given) | > 128 | – |
| Cc1nonc1C(=O)NC1CCCc2c1cnn2-c1ccc(C(F)(F)F)cc1 (stereo not given) | 1.9 (≈ 0.744 µg/mL) | Ratio IC50 [2]: >67.4; IC50 (Vero): > 128 µM |
| COc1ccc(-n2ncc3c2CCCC3NC(=O)c2nonc2C)cc1 (stereo not given) | > 128 | – |
| Cc1cc(C)cc(-n2ncc3c2CCCC3NC(=O)c2ccc3nonc3c2)c1 (stereo not given) | > 128 | – |
| Cc1nonc1C(=O)NC1CCCc2c1cnn2-c1ccc(C(C)(C)C)cc1 (stereo not given) | 1.7 (≈ 0.645 µg/mL) | Ratio IC50 [2]: >75.3; Tmax [3]: 30 min; CLint scaled [4]: 200 mL/min/kg; Cmax [5]: 1.5 µM; IC50 (Vero): > 128 µM; CLhep predicted [6]: 34 mL/min/kg; AUC [7]: 3.6 µM·h; half-life [8]: 27 min |
| CC(C)(C)c1ccc(-n2ncc3c2CCCC3NC(=O)c2cnccn2)cc1 (stereo not given) | 57.7 (≈ 21.7 µg/mL) | – |
| Cc1cc(C)cc(-n2ncc3c(NC(=O)c4ccc5c(c4)no[n+]5[O-])cccc32)c1 | 0.7 (≈ 0.28 µg/mL) | Ratio IC50 [2]: 23; IC50 (Vero): 16.1 µM |
| Cc1cc(C)cc(-n2ncc3c2CCCC3NC(=O)c2nonc2C)c1 (stereo not given) | > 128 | – |
| CC(C)(C)c1ccc(-n2ncc3c2CCCC3NC(=O)c2ncccc2O)cc1 (stereo not given) | 26.9 (≈ 10.5 µg/mL) | – |
| CO[C@H]1/C=C/O[C@@]2(C)Oc3c(C)c(O)c4c(O)c(c(/C=N/N5CCN(C)CC5)c(O)c4c3C2=O)NC(=O)/C(C)=C\C=C\[C@H](C)[C@H](O)[C@@H](C)[C@@H](O)[C@@H](C)[C@H](OC(C)=O)[C@@H]1C [RIFAMPIN] | 0.06 (≈ 0.0494 µg/mL) | Ratio IC50 [2]: 2033 |

Source: ChEMBL document CHEMBL1156793, “Identification, synthesis, and pharmacological evaluation of tetrahydroindazole based ligands as novel antituberculosis agents” (J Med Chem, 2010)
